Published values collected from several papers.
Target: Mitogen-activated protein kinase kinase kinase kinase 5 (MAP4K5, Homo sapiens, UniProt Q9Y4K4)

observed | mode | technique | cells | tested at | endpoint | value | Compound
enzyme activity | inhibitor |  |  | 1 µM | inhibition | 4% | CN1CC(Oc2cnc(C#N)cc2-c2ccn3nc(NC(=O)C4CC4)cc3c2)C1
enzyme activity | inhibitor |  |  | 23.5 nM | remaining activity | 69% | Cc1ccc(C(=O)Nc2ccc(CN3CCN(C)CC3)c(C(F)(F)F)c2)cc1C#Cc1cnc2cccnn12
cell-free assay |  |  |  | 0.5 µM | remaining signal | 89.5% | O=C1NC(=O)c2cc(Nc3ccc(F)cc3)c(Nc3ccc(F)cc3)cc21
cell-free assay |  | competition with immobilised ligand |  | 1 µM | remaining binding | 100% | Cc1cc(NC(=O)c2cccc(S(F)(F)(F)(F)F)c2)cc(-n2ccn3nc(-c4cccnc4)cc23)c1
enzyme activity | inhibitor |  |  | 1 µM | inhibition | -2% | COc1cc2ncnc(Nc3ccc(Oc4ccccc4)c(C)c3C)c2cc1OC
cell-free assay |  | competition with immobilised ligand |  | 1 µM | remaining binding | 88% | CO[C@@H](C)c1c(Nc2ccc([C@H](N(C)C(=O)C3CCS(=O)(=O)CC3)C(F)(F)F)cc2)cnc2cc(Cl)nn12
cell-free assay |  |  |  | 0.5 µM | remaining signal | 75.9% | O=C1Nc2ccc(Cl)cc2C1=Cc1cc(Cl)c(O)c(Cl)c1
enzyme activity | inhibitor | radiometric |  | 1 µM | remaining activity | 90% | CC(C)(C)c1nc(-c2cccc(NS(=O)(=O)c3c(F)cccc3F)c2F)c(-c2ccnc(N)n2)s1
enzyme activity | inhibitor |  |  | 1 µM | remaining activity | 83.2% | CC(C)(O)[C@H]1CC[C@H](Nc2ccc3ncc(-c4cccc(C(F)(F)F)c4)n3n2)CC1
cell-free assay |  | competition with immobilised ligand |  | 1 µM | remaining binding | 100% | CNCc1ccccc1-c1csc([C@H](C)Nc2nc(C)nc3cc(OC)c(OC)cc23)c1
target engagement in cells | inhibitor | chemoproteomics | A-375 | 0.5 µM | inhibition | -0.264% | CCN1CCN(Cc2ccc(NC(=O)c3ccc(C)c(Oc4ccnc5[nH]ccc45)c3)cc2C(F)(F)F)CC1
cell-free assay |  |  |  | 0.5 µM | remaining signal | 101% | Clc1ccc(Nc2nnc(Cc3ccncc3)c3ccccc23)cc1
cell-free assay |  | competition with immobilised ligand |  | 0.1 µM | remaining binding | 83.4% | Cc1cc(C)c(-n2ccn3nc(-c4cccnc4)cc23)cc1NC(=O)c1cc(C#N)cc(S(F)(F)(F)(F)F)c1
enzyme activity | inhibitor |  |  | 5 µM | remaining activity | 99.1% | O=C(Nc1cnn(-c2csc(C(=O)NC3COC3)c2)c1)Nc1ccccc1Cl
binding |  | competition with immobilised ligand |  | 1 µM | remaining binding | 100% | c1ccc(N2CCN(Cc3nc4ccccc4[nH]3)CC2)nc1
enzyme activity | inhibitor | radiometric |  | 1 µM | activity vs control | 110% | FC(F)(F)Oc1cccc(-c2cnc3ccc(-c4ccncc4)nn23)c1
cell-free assay |  | competition with immobilised ligand |  | 1 µM | remaining binding | 98% | CS(=O)(=O)c1cc(C2(NC(=O)c3cncc4c3cnn4-c3ccc(F)cc3)CC2)ccn1
binding |  |  |  | 1 µM | remaining binding | 100% | CN(C)c1nccc(-c2cnc3ncccn23)n1
enzyme activity | inhibitor |  |  | 1 µM | activity vs control | 7% | Cc1ccc(C(=O)NCc2ccsc2)cc1C#Cc1cn(C(C)C)c2ncnc(N)c12
